Source: PubChem BioAssay (The Scripps Research Institute Molecular Screening Center)
ZTA counter: blocks Epstein-Barr virus ZTA, an EBNA-1 counter-screen | P03206 | ZTA-DNA binding, fluorescence polarization | inhibition, % at 11 µM | 320,000 tested, 0.15% active | AID 2234; in the data active = inhibition above about 33%
PP5 inh: blocks human protein phosphatase 5 activity; P53041; purified PP5c, OMFP substrate fluorescence; inhibition, % at 6.7 µM; 320,000 tested, 0.18% active;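 active = inhibition above the campaign's mean inhibition across all tested compounds plus 3 SD, cut at about 9.5% in these data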
Target sequence (P53041 whole entry, looked up): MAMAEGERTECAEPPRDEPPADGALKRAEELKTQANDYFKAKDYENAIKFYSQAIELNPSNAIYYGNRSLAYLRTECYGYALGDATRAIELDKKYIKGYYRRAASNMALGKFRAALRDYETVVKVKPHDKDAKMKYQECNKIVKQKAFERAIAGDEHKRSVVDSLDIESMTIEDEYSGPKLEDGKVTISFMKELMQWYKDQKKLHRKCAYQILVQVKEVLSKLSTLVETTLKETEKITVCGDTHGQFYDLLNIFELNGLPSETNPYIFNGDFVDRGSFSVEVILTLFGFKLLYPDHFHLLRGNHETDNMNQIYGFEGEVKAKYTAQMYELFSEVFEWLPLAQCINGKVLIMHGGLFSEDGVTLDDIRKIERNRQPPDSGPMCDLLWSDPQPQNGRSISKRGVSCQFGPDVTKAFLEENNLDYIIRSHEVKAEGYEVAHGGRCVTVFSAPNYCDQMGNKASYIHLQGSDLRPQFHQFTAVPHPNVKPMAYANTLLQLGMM
core dimer inh: blocks dimerization of HCV core protein. 300,000 tested, 0.33% active. AID 1899. inhibition, % at 5 µM. TR-FRET GST/Flag-core106 dimerization, 1536-well;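 active = inhibition above the mean of all tested compounds plus 3 SD, set per screening campaign, cut at about 45% in these data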
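Assay system – GST-tagged and Flag-tagged HCV core protein residues 1-106 · Quantity – core106 proteins, GST 13.5 nM and Flag 17 nM · Benchmarks – unlabelled core106 and no-GST-core106 wells · Read-out basis – percent inhibition of core106 dimerization signal · Detection – time-resolved FRET, ex 340 nm, em 617 and 671 nm · Schedule – 4 h at 22.5 °C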
EBNA-1 inhibitor: blocks EBNA-1 binding to DNA; 300,000 tested, 0.34% active; AID 1950; inhibition, % at 14.8 µM; EBNA-1 DNA binding, fluorescence polarization; in the data active = inhibition above about 28%
PP1 inh: blocks human PP1-alpha phosphatase, a PP5 counter-screen; purified PP1alpha, OMFP fluorescence; inhibition, % at 6.7 µM; 320,000 tested, 0.9% active; AID 2235;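 active = inhibition above the mean inhibition of all tested compounds plus 3 SD, computed separately for each screening campaign, cut at about 15% in these data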
PP1 confirm: confirmation of human PP1 phosphatase inhibitors; inhibition, % at 6.7 µM; purified PP1alpha, OMFP substrate fluorescence; 1,900 tested, 52% active; shares compounds with PP1 inh;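 active = mean PP1 inhibition above a set limit taken from the earlier primary screen, cut at about 15% in these data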
PP5 inh counter: inhibits human PP5 phosphatase in PP1 counter-screen; shares compounds with PP1 inh; purified PP5c, OMFP fluorescence; inhibition, % at 6.7 µM; 1,900 tested, 4% active;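 active = mean PP5 inhibition over triplicate wells above about 9.5% taken from the earlier PP1 screen, limit read from the data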
Numbers stand for hits; – = inactive; · = no result given. Rows were chosen to be rich in hits. Some 1.7% of all compounds tested hit in one or more screens of this group.

SMILES	ZTA counter	PP5 inh	core dimer inh	EBNA-1 inhibitor	PP1 inh	PP1 confirm	PP5 inh counter
COCCN(CC(=O)Nc1ccccc1C(F)(F)F)C(=O)c1ccc(-n2cccn2)cc1	–	–	·	·	–	·	·
Cc1cc(/C=C2\SC(=S)N(C)C2=O)c(C)n1-c1ccc(O)cc1	–	–	–	–	–	·	·
Cc1cc(O)c(CN(C)C)c2c1C(=O)/C(=C/c1ccco1)O2	–	–	–	–	–	·	·
C=CCn1cc(/C=N/Nc2nc3ccccc3[nH]2)c2ccccc21	–	–	–	–	22	30	–
Cc1ccc2nc(NC(=O)C3CCN(S(=O)(=O)c4cc([N+](=O)[O-])ccc4Cl)CC3)sc2c1	–	–	65.7	–	20.4	25.9	–
Cc1ccc(C)c(S(=O)(=O)N2CCN(C(=O)c3ccnn3C)CC2)c1	–	–	–	–	–	·	·
CN(c1ccccc1)c1ccc(/C=C(\CCC(=O)O)c2nc3ccccc3s2)cc1[N+](=O)[O-]	–	–	60	–	26	–	–
O=C1Nc2ccc(C(F)(F)F)cc2N2CCCC12 (stereo not given)	–	–	–	–	–	·	·
CCN(CC)c1ccc(/C=N/NC(=O)Nc2ccccc2)cc1	–	–	–	–	–	·	·
Cc1ccc(S(=O)(=O)N2CCC(=O)N(C(COCc3cccc(C(F)(F)F)c3)Cc3ccccc3)CC2)cc1 (stereo not given)	–	–	–	–	20	–	–
Cc1ccc(S(=O)(=O)c2nnn3c2nc(NC2CCN(Cc4ccccc4)CC2)c2ccccc23)cc1C	–	–	–	–	21	–	–
O=C(O)c1cc(-c2cccs2)nn1-c1ccccc1	–	–	–	–	27.7	24.1	–
Cc1c(/C=N/NC(=O)CNc2ccccc2)c2ccccn2c1C(=O)c1ccc(Cl)cc1	–	–	–	–	21	–	–
COc1ccc(C(O)(CCN2CCOCC2)c2ccccc2)cc1 (stereo not given)	–	–	–	–	–	·	·
O=C(/C=C/c1ccc(Cl)cc1)NC(=S)Nc1ccc(NC(=O)c2ccco2)cc1	–	–	–	–	21	24	–
Cc1cccc(N2CCN(S(=O)(=O)c3cc(-c4cc(C)no4)ccc3C)CC2C)c1 (stereo not given)	–	–	–	–	–	·	·
NC(=O)CC(NC(=O)Cc1ccc(Cl)cc1)c1ccc(NCCOc2ccccc2)c([N+](=O)[O-])c1 (stereo not given)	–	–	–	–	–	·	·
COc1ccccc1-c1nnc(NC(=O)CSc2nncn2C)s1	–	–	–	–	–	·	·
CC(C)(C)c1ccc(/C=C(\C#N)C(=O)NC2CC2)cc1	–	–	–	–	–	·	·
Cc1sc2nc(SCC(=O)NCc3ccco3)n(C)c(=O)c2c1C	–	–	–	–	–	·	·
c1ccc(COc2ccc(-c3sc(Nc4ccccc4)n[n+]3-c3ccccc3)cc2)cc1	–	–	–	–	20	–	–
Cc1cc(C(=O)CCl)c(C)n1CCc1ccc(F)cc1	–	–	–	–	–	·	·
CCOC(=O)Cn1cc(/C=C/[N+](=O)[O-])c2ccccc21	–	–	–	–	–	·	·
CCCn1c(=O)n(C)c(=O)c2c(SCC(=O)Nc3cc(C)on3)nc(C(C)(C)C)nc21	–	–	·	·	–	·	·
NS(=O)(=O)c1cccc(NC(=O)CSc2nc3nc(-c4cccs4)cc(C(F)(F)F)c3c(=O)[nH]2)c1	–	–	–	–	27.0	21.3	–
SMILES	ZTA counter	PP5 inh	core dimer inh	EBNA-1 inhibitor	PP1 inh	PP1 confirm	PP5 inh counter
CCOC(=O)C1(Cc2ccccc2C)CCCN(C(=O)c2ccc(OC)o2)C1 (stereo not given)	–	–	–	–	26	–	–
O=C(CN1CCCN(Cc2ccc(F)cc2Cl)C1=O)NC1CCCCCC1	–	–	–	–	43	–	–
Cc1cc2c(C)nc(N/N=C/c3ccc([N+](=O)[O-])cc3)nc2o1	–	–	–	–	18	33	–
Cc1cc(C(=O)N2CCCC(Nc3ccc(C(C)C)cc3)C2)nn1C (stereo not given)	–	–	–	–	47	–	–
N#CC1CCN(C(=O)c2ccc3c(Cl)c4c(nc3c2)CCCC4)CC1	–	–	–	–	23	–	–
O=C(c1ccc(CN2CCc3ccccc3C2)cc1)N1CCN(c2ccccc2)CC1	–	–	–	–	–	·	·
